# Results as given in PMC5656813 (Arthritis & Rheumatology (Hoboken, N.j.), 2017).
# Key:
# RA patients [1] = experiment: Study 2, treatment‐emergent adverse events; assay type: in vivo, human; settings: 300 mg once daily
# In short: (§1)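 Both double-blind, placebo-controlled trials in RA patients on stable MTX. Oral capsules daily for 4 weeks, with 7–10-day follow-up: 200 mg once daily or 100 mg twice daily (study 1); 30, 75, 150 or 300 mg once daily (study 2). At every visit: AEs, vital signs, hematology, serum biochemistry, coagulation and urinalysis. EKG at baseline and follow-up, plus week 4 in study 1. Safety population, descriptive treatment-emergent AE summaries.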
# JAK‐1 relative to JAK‐2 = settings: human whole blood assays; cited from earlier work
# [2] = cited from earlier work
# RA patients [3] = experiment: Studies 1 and 2, laboratory safety, hematology, vital signs, EKG; assay type: in vivo, human
# In short: as §1
# [4] = tested on: RA patients with an inadequate response to MTX; experiment: Study 1; assay type: in vivo, human
# In short: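 Randomized, double-blind, placebo-controlled trial at one site, 36 RA patients. Patients had MTX for ≥6 months and a stable 7.5–25 mg/week dose for ≥4 weeks, continued throughout. Oral capsules for 4 weeks: 200 mg once daily or 100 mg twice daily. ACR20/50/70 responses, DAS28-CRP and ACR core components (pain VAS, HAQ DI) scored as change from baseline. Intent-to-treat population.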
smiles,measurement,setting,value
O=C(Nc1nc2cccc(-c3ccc(CN4CCS(=O)(=O)CC4)cc3)n2n1)C1CC1 [Filgotinib],treatment-related TEAE: Musculoskeletal and connective tissue disorders,RA patients [1],0 number (%) of patients
same,treatment-related TEAE: Nervous system disorders,RA patients [1],0 number (%) of patients
same,treatment-related TEAE: Renal and urinary disorders,RA patients [1],1 (5.0) number (%) of patients
same,selectivity for inhibition of JAK‐1 relative to JAK‐2,JAK‐1 relative to JAK‐2,~30 fold
same,PK half‐life,[2],~7 h
same,"Creatinine, mean change, day 28",RA patients [3]; 30 mg once daily,1.47 µmol/L
same,"HDL cholesterol, mean change, day 28",RA patients [3]; 30 mg once daily,0.03 mmol/L
same,"Hemoglobin, mean change, day 28",RA patients [3]; 30 mg once daily,−0.3 gm/liter
same,"LDL cholesterol, mean change, day 28",RA patients [3]; 30 mg once daily,0.25 mmol/L
same,"Neutrophils, mean change, day 28",RA patients [3]; 30 mg once daily,-6.5e+08 L⁻¹
same,"Platelets, mean change, day 28",RA patients [3]; 30 mg once daily,-1.8e+10 L⁻¹
same,"Creatinine, mean change, day 28",RA patients [3]; 75 mg once daily,5.18 µmol/L
same,"HDL cholesterol, mean change, day 28",RA patients [3]; 75 mg once daily,0.11 mmol/L
same,"Hemoglobin, mean change, day 28",RA patients [3]; 75 mg once daily,2.0 gm/liter
same,"LDL cholesterol, mean change, day 28",RA patients [3]; 75 mg once daily,0.14 mmol/L
same,"Neutrophils, mean change, day 28",RA patients [3]; 75 mg once daily,-7.4e+08 L⁻¹
same,"Platelets, mean change, day 28",RA patients [3]; 75 mg once daily,-3.5e+10 L⁻¹
same,"Creatinine, mean change, day 28",RA patients [3]; 100 mg twice daily,-6.98 µmol/L
same,"HDL cholesterol, mean change, day 28",RA patients [3]; 100 mg twice daily,0.20 mmol/L
same,"Hemoglobin, mean change, day 28",RA patients [3]; 100 mg twice daily,3.0 gm/liter
same,"LDL cholesterol, mean change, day 28",RA patients [3]; 100 mg twice daily,0.07 mmol/L
same,"Neutrophils, mean change, day 28",RA patients [3]; 100 mg twice daily,-1.45e+09 L⁻¹
same,"Platelets, mean change, day 28",RA patients [3]; 100 mg twice daily,-3.5e+10 L⁻¹
same,"Creatinine, mean change, day 28",RA patients [3]; 150 mg once daily,4.50 µmol/L
same,"HDL cholesterol, mean change, day 28",RA patients [3]; 150 mg once daily,0.07 mmol/L
same,"Hemoglobin, mean change, day 28",RA patients [3]; 150 mg once daily,−1.0 gm/liter
same,"LDL cholesterol, mean change, day 28",RA patients [3]; 150 mg once daily,0.01 mmol/L
same,"Neutrophils, mean change, day 28",RA patients [3]; 150 mg once daily,-1.37e+09 L⁻¹
same,"Platelets, mean change, day 28",RA patients [3]; 150 mg once daily,-3.2e+10 L⁻¹
same,increase in HDL at week 4 versus baseline,RA patients [3]; 200 mg,~15%
same,"Creatinine, mean change, day 28",RA patients [3]; 200 mg once daily,5.47 µmol/L
same,"HDL cholesterol, mean change, day 28",RA patients [3]; 200 mg once daily,0.16 mmol/L
same,"Hemoglobin, mean change, day 28",RA patients [3]; 200 mg once daily,7.8 gm/liter
same,"LDL cholesterol, mean change, day 28",RA patients [3]; 200 mg once daily,-0.25 mmol/L
same,"Neutrophils, mean change, day 28",RA patients [3]; 200 mg once daily,-1.21e+09 L⁻¹
same,"Platelets, mean change, day 28",RA patients [3]; 200 mg once daily,-3.3e+10 L⁻¹
same,increase in HDL at week 4 versus baseline,RA patients [3]; 300 mg,> 30%
same,"Creatinine, mean change, day 28",RA patients [3]; 300 mg once daily,6.90 µmol/L
same,"HDL cholesterol, mean change, day 28",RA patients [3]; 300 mg once daily,0.48 mmol/L
same,"Hemoglobin, mean change, day 28",RA patients [3]; 300 mg once daily,4.4 gm/liter
same,"LDL cholesterol, mean change, day 28",RA patients [3]; 300 mg once daily,0.37 mmol/L
same,"Neutrophils, mean change, day 28",RA patients [3]; 300 mg once daily,-1.13e+09 L⁻¹
same,"Platelets, mean change, day 28",RA patients [3]; 300 mg once daily,-5.8e+10 L⁻¹
same,decrease in neutrophils from baseline,RA patients [3]; doses of ≥75 mg,14–24%
same,lymphocytes and lymphocyte subpopulations,RA patients [3]; during filgotinib treatment,unaffected
same,liver function tests (transaminases),RA patients [3]; in vivo,lack of changes
same,neutropenia,RA patients [3]; in vivo,no neutropenia
same,reticulocytes,RA patients [3]; in vivo,absence of effects
same,vital signs values and EKG parameters,RA patients [3]; in vivo,No clinically relevant trends or changes
same,ACR20 responders at week 4,"[4]; 100 mg twice daily, study 1",11 (91.7) no. (%)
same,ACR50 responders at week 4,"[4]; 100 mg twice daily, study 1",4 (33.3) no. (%)
same,"DAS28‐CRP, mean change from baseline at week 4","[4]; 100 mg twice daily, study 1",−2.81
same,"HAQ DI score, mean change from baseline at week 4","[4]; 100 mg twice daily, study 1",−0.52
same,"Patient's assessment of pain, mean change from baseline at week 4","[4]; 100 mg twice daily, study 1",−29.8 0–10‐cm VAS
same,"Patient's global assessment of disease activity, mean change from baseline at week 4","[4]; 100 mg twice daily, study 1",−25.8 0–10‐cm VAS
same,"Physician's global assessment of disease activity, mean change from baseline at week 4","[4]; 100 mg twice daily, study 1",−35.0 0–10‐cm VAS
same,Remission rate (DAS28‐CRP <2.6) at week 4,"[4]; 100 mg twice daily, study 1",3 (25.0) no. (%)
same,"SJC66, mean change from baseline at week 4","[4]; 100 mg twice daily, study 1",−15.4
same,"Serum CRP, mean change from baseline at week 4","[4]; 100 mg twice daily, study 1",-13.84 mg/L
same,"TJC68, mean change from baseline at week 4","[4]; 100 mg twice daily, study 1",−36.3
same,time to normalization of serum CRP level,"[4]; 200 mg once daily and 100 mg twice daily, study 1",≤ 1 week
same,ACR20 responders at week 4,"[4]; 200 mg once daily, study 1",9 (75.0) no. (%)
same,ACR50 responders at week 4,"[4]; 200 mg once daily, study 1",2 (16.7) no. (%)
same,"DAS28‐CRP, mean change from baseline at week 4","[4]; 200 mg once daily, study 1",−2.23
same,"HAQ DI score, mean change from baseline at week 4","[4]; 200 mg once daily, study 1",−0.57
same,"Patient's assessment of pain, mean change from baseline at week 4","[4]; 200 mg once daily, study 1",−24.3 0–10‐cm VAS
same,"Patient's global assessment of disease activity, mean change from baseline at week 4","[4]; 200 mg once daily, study 1",−23.8 0–10‐cm VAS
same,"Physician's global assessment of disease activity, mean change from baseline at week 4","[4]; 200 mg once daily, study 1",−26.7 0–10‐cm VAS
same,Remission rate (DAS28‐CRP <2.6) at week 4,"[4]; 200 mg once daily, study 1",2 (16.7) no. (%)
same,"SJC66, mean change from baseline at week 4","[4]; 200 mg once daily, study 1",−12.8
same,"Serum CRP, mean change from baseline at week 4","[4]; 200 mg once daily, study 1",-35.05 mg/L
same,"TJC68, mean change from baseline at week 4","[4]; 200 mg once daily, study 1",−23.1
same,patients achieving an ACR20 response,"[4]; study 1, all filgotinib‐treated patients, end of 4 weeks",> 83%
